“Also recorded” adds a separate entry of the source.
Assays:
[1] = target: Dyn1 (S. cerevisiae cytoplasmic dynein heavy chain), full length, ZZ-TEV-GFP and HaloTag tagged (S. cerevisiae) (UniProt P36022); assay: single-molecule TIRF fluorescence intensity analysis
Pac11-Myc = assay: Single-molecule Dyn1-Pac11 colocalization assay; format: binding, S. cerevisiae; conditions: pH 7.2, motors diluted as for motility assays (∼1 nM)
Method in brief: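 Glass flow chamber from HNO3/NaOH-cleaned coverslip. Sequential steps: Cy5-labelled rabbit anti-Myc diluted 10,000× in 30 mM HEPES, 2 mM MgCl2, 1 mM EGTA, 0.5 mg/ml BSA (pH 7.2), 2 min; blocking buffer with 5 mg/ml BSA and 1 mg/ml β-casein, 5 min; TMR-HaloTag-labelled, TEV-released Dyn1 in blocking buffer, 5 min; second round of antibody, 5 min. Cy5–TMR spot colocalization scored.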

Dyn2 = Dyn2 (Saccharomyces cerevisiae, UniProt Q02647); assay: Western blot of Dyn2 copurifying with Dyn1; format: binding, S. cerevisiae; conditions: IgG affinity purification, anti-Dyn2 Western blot, Dyn1 normalized
Method in brief: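 Dyn1 was IgG-bead purified from yeast lysate of WT, dyn2Δ and dyn2Δpac11Δ strains (lysis pH 7.4, 100 μM MgATP, beads 1 h at 4°C) and TEV-released at 16°C for 1 h. Dyn1 was quantified by Krypton-stained SDS–PAGE against BSA standards, then equal Dyn1 amounts were loaded. Blots used rabbit anti-Dyn2 (1:200), anti-Myc for Pac11 (1:2000) and Alexa Fluor 680 anti-rabbit secondary (1:5000).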

microtubules = conditions: full-length dynein, HaloTag-TMR labeled; ref Reck-Peterson et al., 2006; cited from earlier work
[2] = Solubility of Dyn2 constructs on concentration; format: physicochemical; conditions: buffer A, pH 6.8; WT 6.0 mg/ml, H58K 10.0 mg/ml, F76K/Y78E 6.0 mg/ml
[3] = target: Dyn2 (S. cerevisiae dynein light chain), wild type, full length (S. cerevisiae, UniProt Q02647 1-92); assay: ITC

In the case of “Dyn1 (S. cerevisiae cytoplasmic dynein heavy chain), full length, ZZ-TEV-GFP and HaloTag tagged, P36022 1-4092”, the stoichiometry N [1] is reported as 2.

In the case of “Dyn1 purified from dyn2Δ: TMR-labeled Dyn1 purified from VY263 with dyn2Δ”, the “colocalization of Dyn1 with Pac11-Myc (in words)” value (Pac11-Myc) is reported as “did not reveal any associated Pac11; also recorded: do not show significant TMR-Cy5 colocalization” and the “Dyn2 copurified with Dyn1” value (Dyn2) is reported as “absence of Dyn2”.

For Dyn1 purified from dyn2Δpac11Δ, the “colocalization of Dyn1 with Pac11-Myc (in words)” value (Pac11-Myc) was “did not reveal any associated Pac11; also recorded: do not show significant TMR-Cy5 colocalization” and the “Dyn2 copurified with Dyn1” value (Dyn2) was “absence of Dyn2”.

In the case of “Dyn1: full-length dynein labeled at its C-terminus with the HaloTag and covalently bound to tetramethylrhodamine (TMR)”, the average run length (microtubules) is listed as 1.7 μm.

For Dyn2 F76K/Y78E, the “solubility during concentration step” value [2] was “remained soluble”.

In the case of Dyn2 H58K, the “solubility during concentration step” value [2] is reported as “remained soluble”.

B1: Pac11 peptide 2 (second Dyn2-binding site of Pac11, residues 75-85) (peptide)
peptide: ITYDKGIQTDQ
For B1, the Kd [3] was 620 nM, the dH [3] was -5.17 ± 0.139 kcal/mol and the “stoichiometry N” value [3] was 1.05 ± 0.02 sites.
